Reference: ChEMBL document CHEMBL4342470, “Detection of Active Granzyme A in NK92 Cells with Fluorescent Activity-Based Probe” (J Med Chem, 2020)
Blank lines part the entries; values can stand above or below the compound they belong to. Calls of active or inactive are those of the source. The calls are words filed in the database; no cut-off is given here. Non-standard residues stand in square brackets, D forms with d. Residues, ends and D or L forms follow the SMILES beside them. ξ: configuration not given here. *: point of attachment. Phe(4-guanidino) = N=C(N)Nc1ccc(C[C@H](N)C(=O)O)cc1; Oic(3aξ,7aξ) = O=C(O)[C@@H]1CC2CCCCC2N1; ACC = NC(=O)Cc1cc(=O)oc2cc(N*)ccc12; Met(O) = CS(=O)CC[C@H](N)C(=O)O; Tic = O=C(O)[C@@H]1Cc2ccccc2CN1; X1 = Clc1cccc(Cl)c1C*

Legend:
[1] = molecular target: T1, Granzyme A (Homo sapiens) (UniProt P12544); test: Inhibition of Granzyme A (unknown origin) expressed in Pichia pastoris assessed as second- order inhibition rate constant (Kobs/I ratio) pre-incubated with SK15 substrate for 15 mins before enzyme addition by spectrofluorometry
T1 sequence (whole entry): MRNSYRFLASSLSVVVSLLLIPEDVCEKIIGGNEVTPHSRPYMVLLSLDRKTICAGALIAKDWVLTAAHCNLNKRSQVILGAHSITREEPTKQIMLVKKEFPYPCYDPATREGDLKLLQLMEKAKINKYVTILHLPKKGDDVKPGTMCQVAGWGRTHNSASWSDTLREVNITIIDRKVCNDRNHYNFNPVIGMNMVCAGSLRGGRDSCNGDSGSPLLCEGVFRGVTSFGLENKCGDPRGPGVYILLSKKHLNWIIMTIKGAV
Method in brief: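 Recombinant GrA at 350 nM, pre-warmed at 37 °C, added to SK15 substrate that had been preincubated 15 min at 37 °C with varied inhibitor or probe (inhibitor range 714–333 nM, SK15 10 μM). Tris/NaCl/CaCl2/Tween-20 buffer, pH 7.5. AMC-type fluorescence at 355/460 nm under pseudo-first-order conditions to give kobs/I. Mean of at least three experiments with standard deviation.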

[2] = molecular target: T2, Granzyme M (Homo sapiens) (UniProt P51124); test: Inhibition of Granzyme M (unknown origin) expressed in Pichia pastoris using Ac-Lys-Val-Pro-Leu-ACC substrate by spectrofluorometry relative to control
T2 sequence (whole entry): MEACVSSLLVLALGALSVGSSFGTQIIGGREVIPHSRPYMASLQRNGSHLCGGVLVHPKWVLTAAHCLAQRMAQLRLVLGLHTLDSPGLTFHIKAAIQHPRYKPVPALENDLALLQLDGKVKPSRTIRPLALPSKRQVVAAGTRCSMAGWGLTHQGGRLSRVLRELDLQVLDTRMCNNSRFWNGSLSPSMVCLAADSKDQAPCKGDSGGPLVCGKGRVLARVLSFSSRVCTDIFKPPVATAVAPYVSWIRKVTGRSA
Method in brief: (§1)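 Each enzyme preincubated 30 min at 37 °C with 10 μM compound, then its matched ACC substrate added (SK15 for GrA, GrKref, GrBref, Ac-KVPL-ACC for GrM, and the PR3 and hNE substrates). Enzyme levels: GrK 488 nM, GrB 18 nM, GrM 74 nM, hNE 3.3 nM, PR3 3.4 nM. Reference substrates at 200 μM. Fluorescence read at 355/460 nm; residual activity relative to an untreated enzyme control.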

[3] = molecular target: T3, Myeloblastin (Homo sapiens) (UniProt P24158); test: Inhibition of PR3 (unknown origin) expressed in Pichia pastoris using Ac-Glu(O-Bzl)-Lys(Ac)-Hyp(Bzl)-Nva-ACC substrate by spectrofluorometry relative to control; method in brief: as §1
T3 sequence (whole entry): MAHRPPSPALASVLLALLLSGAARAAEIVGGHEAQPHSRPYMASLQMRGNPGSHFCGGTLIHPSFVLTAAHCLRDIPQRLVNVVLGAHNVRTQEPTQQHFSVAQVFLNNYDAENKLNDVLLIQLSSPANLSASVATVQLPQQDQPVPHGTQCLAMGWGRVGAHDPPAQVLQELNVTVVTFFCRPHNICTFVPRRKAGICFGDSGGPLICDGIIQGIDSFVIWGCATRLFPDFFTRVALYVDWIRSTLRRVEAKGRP

[4] = molecular target: T4, Granzyme K (Homo sapiens) (UniProt P49863); test: Inhibition of Granzyme K (unknown origin) expressed in Pichia pastoris using GrKref substrate by spectrofluorometry relative to control; conditions: concentration not given here; method in brief: as §1
T4 sequence (whole entry): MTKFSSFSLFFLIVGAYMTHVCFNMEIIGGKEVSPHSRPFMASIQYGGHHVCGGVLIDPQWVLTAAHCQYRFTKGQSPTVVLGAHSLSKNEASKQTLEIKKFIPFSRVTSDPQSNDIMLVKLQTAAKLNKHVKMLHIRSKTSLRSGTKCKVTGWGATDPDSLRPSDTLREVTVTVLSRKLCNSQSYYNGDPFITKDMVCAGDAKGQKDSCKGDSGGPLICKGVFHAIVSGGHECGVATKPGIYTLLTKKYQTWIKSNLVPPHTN

[5] = molecular target: T5, Neutrophil elastase (Homo sapiens) (UniProt P08246); test: Inhibition of human neutrophil elastase expressed in Pichia pastoris using Ac-Arg(NO)2-Glu(Bzl)-Oic-Abu-ACC substrate by spectrofluorometry relative to control; method in brief: as §1
T5 sequence (whole entry): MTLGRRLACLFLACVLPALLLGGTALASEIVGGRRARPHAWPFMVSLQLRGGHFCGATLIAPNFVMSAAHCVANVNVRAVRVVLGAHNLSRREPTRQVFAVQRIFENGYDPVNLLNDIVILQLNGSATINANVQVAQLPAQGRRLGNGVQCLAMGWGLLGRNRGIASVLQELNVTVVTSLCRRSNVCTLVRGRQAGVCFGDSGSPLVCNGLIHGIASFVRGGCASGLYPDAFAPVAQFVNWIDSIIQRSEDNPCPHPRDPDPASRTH

[6] = molecular target: T1, Granzyme A (Homo sapiens); test: Inhibition of Granzyme A (unknown origin) expressed in Pichia pastoris using SK15 substrate by spectrofluorometry relative to control; method in brief: as §1
[7] = molecular target: Granzyme B (Homo sapiens) (UniProt P10144); test: Inhibition of Granzyme B (unknown origin) expressed in Pichia pastoris using GrBref substrate by spectrofluorometry relative to control; method in brief: as §1
[8] = molecular target: T1, Granzyme A (Homo sapiens); test: Substrate activity at Granzyme A (unknown origin) expressed in Pichia pastoris incubated for 30 mins by fluorescence based assay
[9] = molecular target: T1, Granzyme A (Homo sapiens); test: Binding affinity to Granzyme A (unknown origin) expressed in Pichia pastoris assessed as appearance of fluorescent 35 kDa species at enzyme to probe ratio was 1:1 incubated for 5 mins by SDS-PAGE based in-gel detection method
Method in brief: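 Recombinant GrA (Pichia pastoris) at 250 nM with 250 nM Cy5 probe (1:1) in Tris/NaCl/CaCl2/Tween-20 buffer pH 7.5, 37 °C, for 0–120 min. Reduced in SDS/DTT at 95 °C, run on 4–12% Bis-Tris SDS-PAGE, transferred to nitrocellulose, fluorescence read at 658 nm.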

[10] = molecular target: T1, Granzyme A (Homo sapiens); test: Binding affinity to Granzyme A in human NK92 cells at 1 uM treated 1 hr after GrA covalent inhibitor methyl 4-[(3S)-3-[[2-[(2S)-2-[(1-diphenoxyphosphoryl-4-guanidinobutyl)carbamoyl]-2,3,3a,4,5,6,7,7a-octahydroindol-1-yl]-2-oxoethyl]carbamoyl]-3,4-dihydro-1H-isoquinolin-2-yl]-4-oxobutanoate dosing and measured 30 mins to 2 hrs post dose by SDS-PAGE analysis; type: cell-based
[11] = molecular target: T1, Granzyme A (Homo sapiens); test: Binding affinity to Granzyme A zymogen form (unknown origin) expressed in Pichia pastoris at 500 nM in presence of 1 uM compound 3 by Western blot analysis
Method in brief: (§2)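 Active GrA or proenzyme diluted to 250 nM final in pH 7.5 assay buffer, with or without 1 h preincubation with 1 μM diphenyl phosphonate inhibitor at 37 °C. Probe added at 500 nM final for another 1 h, then SDS/DTT, SDS-PAGE and transfer. Probe read at 658 nm, anti-GrA rabbit monoclonal with Alexa 488 secondary.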

[12] = molecular target: T1, Granzyme A (Homo sapiens); test: Binding affinity to Granzyme A in human NK92 cells at 1 uM measured 30 mins to 2 hrs post dose by SDS-PAGE analysis; type: cell-based
[13] = molecular target: T1, Granzyme A (Homo sapiens); test: Binding affinity to Granzyme A (unknown origin) expressed in Pichia pastoris assessed as minimum concentration needed for GrA labeling at enzyme to probe ratio was 1:1 incubated for 5 to 30 mins by SDS-PAGE based in-gel detection method
Method in brief: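 Recombinant GrA (Pichia pastoris), 250 nM, with probe at 10–500 nM for 30 min at 37 °C in pH 7.5 Tris/NaCl/CaCl2/Tween-20 buffer. SDS/DTT reduction, 4–12% Bis-Tris SDS-PAGE, transfer, and probe fluorescence at 658 nm, used to estimate the lowest labeling concentration.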

[14] = molecular target: T1, Granzyme A (Homo sapiens); test: Binding affinity to Granzyme A zymogen form (unknown origin) expressed in Pichia pastoris by Western blot analysis; method in brief: as §2
[15] = molecular target: T1, Granzyme A (Homo sapiens); test: Binding affinity to Granzyme A in human NK92 cells at 250 nM to 2 uM incubated for 1 hr by SDS-PAGE based in-gel detection assay; type: cell-based
[16] = molecular target: T1, Granzyme A (Homo sapiens); test: Binding affinity to Granzyme A active form (unknown origin) expressed in Pichia pastoris at 500 nM in presence of 1 uM methyl 4-[(3S)-3-[[2-[(2S)-2-[(1-diphenoxyphosphoryl-4-guanidinobutyl)carbamoyl]-2,3,3a,4,5,6,7,7a-octahydroindol-1-yl]-2-oxoethyl]carbamoyl]-3,4-dihydro-1H-isoquinolin-2-yl]-4-oxobutanoate by Western blot analysis; method in brief: as §2
[17] = molecular target: T1, Granzyme A (Homo sapiens); test: Binding affinity to Granzyme A active form (unknown origin) expressed in Pichia pastoris by Western blot analysis; method in brief: as §2
[18] = molecular target: Granzyme B (Homo sapiens) (UniProt P10144); test: Substrate activity at Granzyme B (unknown origin) expressed in Pichia pastoris assessed as compound hydrolysis at 200 uM incubated for 30 mins by fluorescence based assay relative to control

Sequence of Granzyme B (Homo sapiens) (P10144 whole entry): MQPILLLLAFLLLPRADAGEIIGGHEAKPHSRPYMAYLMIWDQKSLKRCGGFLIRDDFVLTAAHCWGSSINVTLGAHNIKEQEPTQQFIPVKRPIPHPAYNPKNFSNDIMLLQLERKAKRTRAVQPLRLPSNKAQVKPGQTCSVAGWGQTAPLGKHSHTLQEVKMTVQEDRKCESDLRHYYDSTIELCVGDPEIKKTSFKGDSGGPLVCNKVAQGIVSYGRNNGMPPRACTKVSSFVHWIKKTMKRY

SMILES: COC(=O)CCC(=O)N1Cc2ccccc2C[C@H]1C(=O)NCC(=O)N1C2CCCCC2C[C@H]1C(=O)NC(CCCNC(=N)N)P(=O)(Oc1ccccc1)Oc1ccccc1 (stereo partly drawn)
Ratio [1]: 171000 s⁻¹ M⁻¹
inhibition ([2]; concentration not given here): < 20%
inhibition ([3]; concentration not given here): < 20%
inhibition [4]: < 20%
inhibition ([5]; concentration not given here): < 20%
inhibition ([6]; concentration not given here): < 20%
inhibition ([7]; concentration not given here): < 20%

SMILES: CC(=O)N[C@@H](CC[S+](C)[O-])C(=O)NCC(=O)N[C@@H](Cc1ccc(OCc2c(Cl)cccc2Cl)cc1)C(=O)N[C@@H](Cc1ccc(NC(=N)N)cc1)C(=O)Nc1ccc2c(CC(N)=O)cc(=O)oc2c1 (stereo partly drawn) (Ac-[Met(O)]GY(X1)[Phe(4-guanidino)]-{ACC})
Activity [8]: Active

SMILES: CN1\C(=C/C=C/C=C/C2N(CCCCCC(=O)NCCCCCC(=O)N3Cc4ccccc4C[C@H]3C(=O)NCC(=O)N3C4CCCCC4C[C@H]3C(=O)NC(CCCNC(=N)N)P(=O)(Oc3ccccc3)Oc3ccccc3)c3ccccc3C2(C)C)C(C)(C)c2ccccc21 (stereo partly drawn)
Activity [9]: Active
Activity [10]: inactive
Ratio [1]: 3520 s⁻¹ M⁻¹
inhibition [2]: inactive
inhibition [3]: inactive
Activity [11]: inactive
inhibition [4]: 3%
Activity [12]: Active
inhibition [5]: inactive
MEC [13]: 50 nM
Activity [14]: inactive
inhibition [6]: inactive
Activity [15]: Active
Activity [16]: inactive
Activity [17]: Active
inhibition [7]: inactive

SMILES: CC(=O)N1Cc2ccccc2C[C@H]1C(=O)NC(CCc1nc2ccccc2s1)C(=O)N1C2CCCCC2C[C@H]1C(=O)N[C@@H](CCCNC(=N)N)C(=O)Nc1ccc2c(CC(N)=O)cc(=O)oc2c1 (stereo partly drawn)
Activity [8]: Active

SMILES: CC(=O)N1Cc2ccccc2C[C@H]1C(=O)NCC(=O)N1C2CCCCC2C[C@H]1C(=O)N[C@@H](Cc1ccc(NC(=N)N)cc1)C(=O)Nc1ccc2c(CC(N)=O)cc(=O)oc2c1 (stereo partly drawn) (Ac-[Tic]G[Oic(3aξ,7aξ)][Phe(4-guanidino)]-{ACC})
Activity [8]: Active

The next lines start with the values.

Activity [8]: Active
SMILES: CC[C@H](C)[C@H](NC(C)=O)C(=O)NCC(=O)N1C2CCCCC2C[C@H]1C(=O)N[C@@H](Cc1ccc(NC(=N)N)cc1)C(=O)Nc1ccc2c(CC(N)=O)cc(=O)oc2c1 (stereo partly drawn) (Ac-IG[Oic(3aξ,7aξ)][Phe(4-guanidino)]-{ACC})

Activity [18]: Active
SMILES: CC(=O)N[C@@H](CC[S+](C)[O-])C(=O)NCC(=O)N1CC(OCc2ccccc2)C[C@H]1C(=O)Nc1cccc(C(=O)Nc2ccc3c(CC(N)=O)cc(=O)oc3c2)c1 (stereo partly drawn)
